Bioassay records (PubChem)
Rows were chosen to be rich in hits. Some 4.6% of all compounds tested hit in one or more screens of this group.
GPR7 antag – GPR7 receptor antagonists, primary screen, cell-based, fluorescence, single concentration. GPR7-expressing cells, fluorescence antagonist assay. hit rate 1.1% among 290,000. inhibition, % at 4.4 µM. AID 1861, 2009; in the data active = inhibition above about 16%, passing the limit was not always enough;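 also: cells stimulated with the agonist NPW; 0% = agonist with vehicle and 100% = vehicle without agonist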
Target sequence (P48145 whole entry, looked up): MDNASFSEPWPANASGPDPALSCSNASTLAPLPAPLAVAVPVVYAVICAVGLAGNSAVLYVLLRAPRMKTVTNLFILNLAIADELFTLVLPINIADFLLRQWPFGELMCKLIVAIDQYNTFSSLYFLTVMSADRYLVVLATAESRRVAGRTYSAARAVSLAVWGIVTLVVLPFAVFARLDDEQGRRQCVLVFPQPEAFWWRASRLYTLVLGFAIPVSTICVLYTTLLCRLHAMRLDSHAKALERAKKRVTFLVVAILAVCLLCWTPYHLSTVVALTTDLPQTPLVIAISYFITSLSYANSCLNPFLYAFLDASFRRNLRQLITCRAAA
TAAR1 antagonist – human TAAR1 antagonists, primary screen, Fluo-8 calcium fluorescence, CHO RD-HGA16 cells; inhibition, % at 3 µM; Trace amine-associated receptor 1 (Homo sapiens), Q96RJ0; hit rate 1.5% among 360,000; antagonist;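 active = inhibition above a per-plate cutoff, the mean inhibition of test compounds on that plate plus 3 SD, cut at about 49% in these data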;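 also: 0% = DMSO plus EC80 beta-PEA response and 100% = DMSO alone without agonist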
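Test system: CHO RD-HGA16 cells bearing hTAAR1 | Reagent: β-PEA, EC80 | Compound dosing: 3 µM, single point | Schedule: Dye loading 75 min at 37 °C, then 30 min room temperature | Signal: Calcium fluorescence with Fluo-8 | Evaluation: Percent inhibition of PEA-evoked calcium signal, max/basal emission ratio | Control set: DMSO-only wells and EC80 β-PEA-stimulated wells | Repeats: Singlicate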
OX1R antag-1 – OX1R (HCRTR1) antagonists, primary screen, fluorescence, CHO/OX1R cells, Fluo-8 calcium, orexin A. Orexin/Hypocretin receptor type 1 (Homo sapiens), O43613. Fluo-8 calcium fluorescence. inhibition, % at 5 µM. hit rate 0.43% among 330,000. AID 434989, 2010;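 active = inhibition above its plate's threshold, mean inhibition of all tested compounds on the plate plus 3 SD, cut at about 37% in these data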;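 also: 0% = orexin A challenge wells and 100% = SB-334867-A antagonist wells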
Target sequence (O43613 whole entry, looked up): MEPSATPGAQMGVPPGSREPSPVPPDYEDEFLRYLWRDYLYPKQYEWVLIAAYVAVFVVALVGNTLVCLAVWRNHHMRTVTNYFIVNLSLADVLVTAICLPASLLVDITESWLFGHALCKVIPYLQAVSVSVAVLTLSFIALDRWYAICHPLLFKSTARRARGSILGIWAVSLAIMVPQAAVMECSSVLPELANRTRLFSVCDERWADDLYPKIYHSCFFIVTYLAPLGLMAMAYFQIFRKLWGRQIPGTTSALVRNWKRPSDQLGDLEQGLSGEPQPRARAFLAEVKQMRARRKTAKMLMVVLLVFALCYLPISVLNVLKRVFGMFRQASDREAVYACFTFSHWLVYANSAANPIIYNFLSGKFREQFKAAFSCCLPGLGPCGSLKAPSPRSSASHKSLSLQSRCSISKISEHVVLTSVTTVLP
TAAR1 agonist – human TAAR1 agonists, primary screen, Fluo-8 calcium fluorescence, CHO RD-HGA16 cells | Trace amine-associated receptor 1 (Homo sapiens), Q96RJ0 | vehicle wells 0%, saturating PEA agonist 100% | activation, % at 3 µM | hit rate 0.99% among 360,000 | AID 624467, 2012;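 active = activation above the mean activation of all test compounds in the run plus 3 SD, cut at about 38% in these data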
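test system = CHO RD-HGA16 cells carrying human TAAR1 plus Gα16 | schedule = 17-24 h seeding, 75 min 37 °C dye, 30 min RT | compound dosing = 3 µM single concentration | control set = DMSO and PEA EC100 | replicates = n 1 | signal = Fluo-8 fluorescence, 5 s baseline then 140 s kinetic read | measure = percent activation vs PEA EC100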
CHO parental Ca – ATP-evoked calcium signal inhibitors, parental CHO, primary screen, counter-screen for OX1R antagonist project, cell-based, fluorescence, Fluo-8 calcium dye | AID 463079, 2010 | parental CHO-K1, ATP-induced calcium, Fluo-8 fluorescence | hit rate 0.63% among 330,000 | inhibition, % at 5.6 µM;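 active = inhibition above that plate's mean sample inhibition plus 3 SD, cut at about 26% in these data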;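 also: 0% = ATP-challenged DMSO wells and 100% = DMSO wells without ATP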
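Test system: untransfected parental CHO cell line; also added: ATP stimulus; dosing: 5.6 µM, single dose; signal: calcium-sensitive Fluo-8 fluorescence; measure: percent inhibition of ATP-evoked calcium rise, normalized to controls; benchmarks: low control ATP plus DMSO, high control DMSO only; replication: one well per compound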
OX1R antag-2 – antagonists of human orexin 1 receptor (OX1R). Orexin/Hypocretin receptor type 1 (Homo sapiens), O43613. inhibition, % at 6.6 µM. hit rate 1.8% among 330,000. OX1R-expressing cells, FRET antagonist read-out; in the data active = inhibition mostly above about 38%, no sharp cut-off; inactive = mostly below about 40%;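 also: 0% = agonist challenge alone and 100% = reference antagonist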
TAAR1 ag confirm – human TAAR1 agonists, retest of hits, confirmation, Fluo-8 calcium fluorescence, CHO RD-HGA16 cells | shares compounds with TAAR1 agonist | scaled: DMSO 0%, maximal phenethylamine 100% | activation, % at 3 µM | hit rate 82% among 2,400;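 active = activation above a cutoff set at the run's mean compound activation plus 3 SD, cut at about 39% in these data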
Ga16 ag counter – nonselective calcium mobilization agonists, CHO-Ga16 cells, counter-screen for hTAAR1 agonist project, cell-based, fluorescence, CHO-Ga16 parental line. shares compounds with TAAR1 agonist. Fluo-8 calcium fluorescence; normalized to maximal ATP response, DMSO zero. hit rate 50% among 2,400. activation, % at 3 µM;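 active = activation above the run cutoff, the mean activation over all tested wells plus 3 SD, cut at about 12% in these data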;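 also: 0% = DMSO wells and 100% = maximal ATP response on the peak over basal ratio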
TAAR1 desens – TAAR1 desensitization by agonist hits, confirmation, counter-screen for TAAR1 agonist project, cell-based, fluorescence, tachyphylaxis; shares compounds with TAAR1 agonist; CHO RD-HGA16 hTAAR1, Fluo-8 calcium, beta-PEA response inhibition; inhibition, % at 3 µM; hit rate 46% among 2,400; AID 651951, 2012;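 active = inhibition above the run cutoff, the mean inhibition of all test compounds plus 3 SD, cut at about 49% in these data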;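 also: beta-PEA stimulus applied at its EC80; loss of beta-PEA calcium signal after compound pretreatment read as receptor desensitization; 0% = DMSO with beta-PEA at EC80 and 100% = DMSO alone without agonist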
Ga16 nonsel ant – inhibition of ATP-evoked calcium response in CHO-Ga16 cells, counter-screen for TAAR1 agonist project, cell-based, fluorescence. shares compounds with TAAR1 agonist. CHO-Ga16 ATP-induced calcium, Fluo-8 fluorescence. inhibition, % at 3 µM. hit rate 39% among 2,400. AID 651952, 2012;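 active = inhibition above the plate's mean compound inhibition plus 3 SD, computed per plate, cut at about 22% in these data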;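 also: 0% = EC80 ATP with DMSO and 100% = DMSO wells without ATP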
* marks the source's active call; other numbers are inactive results.

CCN(C(=O)COC(=O)C1CC1C)c1c(N)n(Cc2ccccc2)c(=O)[nH]c1=O (centres undefined) was read as TAAR1 antagonist -29 and TAAR1 agonist 0.
For CCn1c2ccccc2c2cc(NC(=O)c3cccc([N+](=O)[O-])c3C)ccc21 the results were GPR7 antag -4, TAAR1 antagonist 8, OX1R antag-1 -6, TAAR1 agonist -1, CHO parental Ca -13 and OX1R antag-2 26.
`CC(=O)c1ccc(NC(=O)CSc2nnc(-c3ccco3)o2)cc1` gave GPR7 antag 16, TAAR1 antagonist -11, OX1R antag-1 -5, TAAR1 agonist 6, CHO parental Ca 8 and OX1R antag-2 2.
For CC1CCCN(C(=O)c2ccc3ncsc3c2)C1 (centres undefined) the results were TAAR1 antagonist 6 and TAAR1 agonist 2.
Cc1ccccc1C(=O)N[C@H](C(=O)N1CCC[C@H]1C(=O)NCCc1ccccc1Cl)C(C)C was read as TAAR1 antagonist 71*, TAAR1 agonist 57*, TAAR1 ag confirm 91*, Ga16 ag counter -1, TAAR1 desens 95* and Ga16 nonsel ant 10.
`CCOC(=O)[C@]12CCCC=C1N(CCC1=CCCCC1)C(=O)[C@H](CC(=O)NCCc1ccccc1OC)C2` gave TAAR1 antagonist 38, TAAR1 agonist 58*, TAAR1 ag confirm 75*, Ga16 ag counter 0, TAAR1 desens 60* and Ga16 nonsel ant 9.
Screening Cc1ccccc1NC(=S)N(C)CCc1ccccn1 returned GPR7 antag -2, TAAR1 antagonist 7, OX1R antag-1 -7, TAAR1 agonist 58*, CHO parental Ca -8, OX1R antag-2 7, TAAR1 ag confirm 61*, Ga16 ag counter 2, TAAR1 desens 15 and Ga16 nonsel ant 8.
For Cc1ccccc1-n1c(=O)cc(N2CCc3ccccc3C2)[nH]c1=O the results were GPR7 antag -3, TAAR1 antagonist 54*, OX1R antag-1 -12, TAAR1 agonist 92*, CHO parental Ca -8, OX1R antag-2 -1, TAAR1 ag confirm 97*, Ga16 ag counter 3, TAAR1 desens 80* and Ga16 nonsel ant 7.
For COc1ccc(NC(=O)C(=O)NCC(c2ccco2)N2CCc3ccccc3C2)cc1OC (centres undefined) the results were TAAR1 antagonist -10, OX1R antag-1 -40, TAAR1 agonist 56*, CHO parental Ca -22, OX1R antag-2 15, TAAR1 ag confirm 48*, Ga16 ag counter 2, TAAR1 desens 16 and Ga16 nonsel ant 12.
Screening COc1cc(C)c(NC(=O)C(=S)NCCc2ccccc2)cc1C returned GPR7 antag -12, TAAR1 antagonist 79*, OX1R antag-1 -14, TAAR1 agonist 66*, CHO parental Ca -14, OX1R antag-2 13, TAAR1 ag confirm 92*, Ga16 ag counter 2, TAAR1 desens 85* and Ga16 nonsel ant 16.
Screening CCOC(=O)c1sc(NC(=O)CSc2nc3c(c(=O)n2-c2ccc(F)cc2)SCC3)c(C(=O)OCC)c1C returned GPR7 antag -5.
For O=C(CSc1ncnc2c1oc1ccccc12)NCc1ccc(F)cc1 the results were GPR7 antag -7, TAAR1 antagonist -7, OX1R antag-1 -8, TAAR1 agonist 3, CHO parental Ca -2 and OX1R antag-2 7.
For Cc1cccc(N2CCN(C(=O)c3ccc4c(c3)OCCO4)CC2C)c1 (centres undefined) the results were GPR7 antag -14, TAAR1 antagonist -8, OX1R antag-1 -3, TAAR1 agonist 0, CHO parental Ca -14 and OX1R antag-2 28.
Screening O=C(c1cccnc1)N1CCc2ccccc2C1 returned GPR7 antag 4, TAAR1 antagonist -6, OX1R antag-1 -5, TAAR1 agonist 59*, CHO parental Ca -4, OX1R antag-2 26, TAAR1 ag confirm 40*, Ga16 ag counter 2, TAAR1 desens 3 and Ga16 nonsel ant 8.
For O=C(NCc1cccnc1)C(=O)N/N=C/c1ccccc1[N+](=O)[O-] the results were GPR7 antag -9, TAAR1 antagonist -12, OX1R antag-1 -6, TAAR1 agonist 10, CHO parental Ca -7 and OX1R antag-2 19.
For CCc1nc2ccc(C(=O)NCCCn3ccnc3)cn2c1N(C)Cc1nccs1 the results were TAAR1 antagonist -2 and TAAR1 agonist 1.
Screening C[C@@H]1ON(C)[C@H]2C[C@H]3c4[nH]c5c(-c6ccccc6)cccc5c4CCN3C[C@@H]12 returned TAAR1 antagonist -7 and TAAR1 agonist 5.
For CC(C)[C@H](NC(=O)CC1CCCC1)C(=O)N1CCC[C@H]1C(=O)NCCc1ccccc1Cl the results were TAAR1 antagonist 57*, TAAR1 agonist 65*, TAAR1 ag confirm 85*, Ga16 ag counter -1, TAAR1 desens 86* and Ga16 nonsel ant 2.
